Assay [1] in a line: Her2 expression decrease, cell viability multiplex – SKBR3 breast tumor cells, AlphaScreen, ATP viability, primary screen (AID 461;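 active = Her2 level under about 52% in both replicate screens, with viability over 70% of control, limit read from the data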;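 as to Her2 level: lower value means less Her2 protein in the cells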;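 as to viability: percent of carrier control wells set as 100% viability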). The note with it: SKBR3 Her2 protein level, 18-24 h, measured here: SKBR3 viability, ATP luminescence, at 10 µM. (In general: In Alpha technology, singlet oxygen from a donor bead excites a nearby acceptor bead.)
Assay [2] addresses Receptor tyrosine-protein kinase erbB-2 (Homo sapiens) (UniProt P04626). Described as above. The note with it: 18-24 h, at 10 µM, stronger effect = lower value.
Assay [3] in a line: reduced viability of SK-BR-3 breast cancer cells – cell-based, 24 h, human, pilot screen (AID 572;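 active = viability at or below 10% of carrier control in both of two separate runs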;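 also: compound exposure lasted between 18 and 24 h rather than exactly 24 h; 100% = carrier-treated control wells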). The following applies: SK-BR-3 viability, CellTiter-Glo luminescence, at 10 µM, stronger effect = lower value.
Assay [4] can be described thus: HUVEC growth inhibition – cell-based, human, primary screen (AID 575).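 Also: 100% = median of untreated cell wells with 0.1% DMSO on each plate.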 The note with it: HUVEC proliferation, CellTiter-Glo luminescence, 72 h; at 10 µM; stronger effect = lower value. The method, boiled down:
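Test system: HUVEC primary cells. Quantity: 1250 endothelial cells in each well. Dosing: single-point 10 µM, DMSO 0.1% final. Incubation: 72 h treatment at 37 °C. Measured by: CTG luminescence. Control set: DMSO cell controls and MePR drug controls. Plate: collagen-coated 384-well format.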
In general terms: ATP-based viability assays read luminescence as a measure of living cells.

Assay [5] in a line: H69AR cell proliferation blockers – human, duplicate replicates, primary screen (AID 580;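 active = viability at or under a set limit in both replicates, limit being median viability minus 3 SD, cut at about 48% in these data, passing the limit was not always enough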;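 also: 100% = mean luminescence of untreated wells and 0% = no signal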). The note with it: H69AR lung tumor cells viability, ATP luminescence, 72 h; at 10 µM; stronger effect = lower value.
The nature of assay [6]: MRP1 drug-resistance reversers in H69AR cells – cell-based, doxorubicin co-treatment, pilot screen (AID 601;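 active = viability loss from added drug above about 55%, and viability with drug at most 40%, in both replicates, limit read from the data, passing the limit was not always enough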). The note with it: CellTiter-Glo, 72 h, at 10 µM; for differential viability (reversal): stronger effect = higher value.
Assay [7] can be described thus: yeast transport mutant growth inhibition pilot in 384-well plates, post-Golgi transport modulator project (AID 636; in the data active = inhibition above about 31%). The following applies: absorbance 615 nm, about 18 h, stronger effect = higher value.
The nature of assay [8]: growth suppression of yeast trafficking mutant, preliminary HTS, modulators of trafficking downstream of Golgi apparatus project, 1536-format plate, OD 615 nm (AID 637; in the data active = inhibition above about 30%). The note with it: yeast transport mutant growth, absorbance 615 nm, 18 h; stronger effect = higher value.
Setting [9] is: H69AR cells + 2 uM doxorubicin, measured here: viability with 2 uM doxorubicin, stronger effect = lower value.
Setting [10] is: H69AR cells, compound alone cytotoxicity.

The source made the active and inactive calls.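 The calls were made as follows, unless noted: active = viability at or below 30% in both replicate assays; inconclusive = viability at or below 30% in just one of the two assays; inactive = the rest.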

Receptor tyrosine-protein kinase erbB-2 (Homo sapiens), sequence (P04626 whole entry, looked up): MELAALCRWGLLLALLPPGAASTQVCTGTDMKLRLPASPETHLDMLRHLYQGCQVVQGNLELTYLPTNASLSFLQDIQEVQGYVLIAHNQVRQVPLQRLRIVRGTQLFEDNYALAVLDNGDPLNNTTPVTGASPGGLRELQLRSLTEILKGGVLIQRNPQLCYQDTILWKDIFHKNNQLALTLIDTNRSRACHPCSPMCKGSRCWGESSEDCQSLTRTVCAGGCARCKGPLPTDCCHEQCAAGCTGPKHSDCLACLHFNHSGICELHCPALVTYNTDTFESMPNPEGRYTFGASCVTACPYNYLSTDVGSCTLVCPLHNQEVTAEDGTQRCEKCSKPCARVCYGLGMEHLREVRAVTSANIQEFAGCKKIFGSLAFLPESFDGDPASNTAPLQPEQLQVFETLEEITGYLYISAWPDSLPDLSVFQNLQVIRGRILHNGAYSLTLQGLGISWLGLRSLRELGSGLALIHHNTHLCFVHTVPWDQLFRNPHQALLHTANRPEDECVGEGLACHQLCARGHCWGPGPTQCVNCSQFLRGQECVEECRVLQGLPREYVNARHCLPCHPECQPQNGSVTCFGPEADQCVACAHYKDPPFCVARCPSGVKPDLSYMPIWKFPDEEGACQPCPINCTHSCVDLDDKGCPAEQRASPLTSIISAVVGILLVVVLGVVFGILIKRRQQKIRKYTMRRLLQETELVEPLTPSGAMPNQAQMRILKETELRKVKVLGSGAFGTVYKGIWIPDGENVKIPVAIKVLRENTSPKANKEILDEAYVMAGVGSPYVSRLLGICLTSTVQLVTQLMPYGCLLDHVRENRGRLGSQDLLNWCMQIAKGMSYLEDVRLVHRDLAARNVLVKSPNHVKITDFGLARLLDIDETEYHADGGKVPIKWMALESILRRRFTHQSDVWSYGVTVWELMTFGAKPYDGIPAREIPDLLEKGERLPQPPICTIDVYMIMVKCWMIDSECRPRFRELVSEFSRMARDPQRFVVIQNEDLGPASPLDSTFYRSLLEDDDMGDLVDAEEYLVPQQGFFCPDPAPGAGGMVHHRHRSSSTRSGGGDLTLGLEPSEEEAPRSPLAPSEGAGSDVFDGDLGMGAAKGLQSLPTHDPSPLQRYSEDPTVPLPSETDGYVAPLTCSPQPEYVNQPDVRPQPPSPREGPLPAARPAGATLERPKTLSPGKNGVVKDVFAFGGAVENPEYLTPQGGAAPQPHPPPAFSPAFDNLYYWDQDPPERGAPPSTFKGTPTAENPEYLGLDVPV

Turning to `N#Cc1nc(COc2ccc(Br)cc2)oc1N1CCCC1`, the viability in assay [1] was 99%; in assay [3], 99% (inactive); in assay [4] it was 89.4% (inactive); in assay [5], 87.5% (inactive); in assay [6] (setting [9]), 86.7%; in assay [6] (setting [10]) it was 87.5%. For the same molecule, in assay [2], the Her2 level is 90% (inactive). Also, the differential viability (reversal) in assay [6] (H69AR cells + 2 uM doxorubicin) is 0.745% (inactive). The inhibition in assay [7] is -7.07% (inactive); in assay [8], 0.66% (inactive).
Consider `COc1ccccc1OCCCCNCCO`, for which the viability in assay [1] was 95.5%; in assay [3], 95.5% (inactive); in assay [4], 92% (inactive); in assay [5], 101% (inactive); in assay [6] (setting [9]) it was 88.7%; in assay [6] (setting [10]), 101%. Further, in assay [2], the Her2 level was 116% (inactive). For the same molecule, in assay [6] (H69AR cells + 2 uM doxorubicin), the differential viability (reversal) is 12.6% (inactive). Further, the inhibition in assay [7] is -1.56% (inactive); in assay [8], -7.83% (inactive).
For the molecule `Cc1ccc(C(=O)CSc2nnc(-c3cccnc3)n2N)cc1`, the viability in assay [1] was 104%; in assay [3], 104% (inactive); in assay [4] it was 68.9% (inactive); in assay [5], 28.2% (active); in assay [6] (setting [9]), 77.4%; in assay [6] (setting [10]) it was 28.2%. Besides, the Her2 level in assay [2] was 89.5% (inactive). Besides, the differential viability (reversal) in assay [6] (H69AR cells + 2 uM doxorubicin) is -49.2% (inactive). For the same molecule, the inhibition in assay [7] was -0.93% (inactive); in assay [8], 0.97% (inactive).
`O=C(Nc1ccccc1N1CCOCC1)c1ccc2ccccc2n1`: the viability in assay [1] was 90%; in assay [3], 90% (inactive); in assay [4], 67.4% (inactive); in assay [5] it was 79.4% (inactive); in assay [6] (setting [9]), 91.9%; in assay [6] (setting [10]), 79.4%. Also, the Her2 level in assay [2] is 83.5% (inactive). In assay [6] (H69AR cells + 2 uM doxorubicin), the differential viability (reversal) was -12.4% (inactive). For the same molecule, the inhibition in assay [7] is -4.74% (inactive); in assay [8] it was -2% (inactive).
As to `CCOC(=O)N1CCN(Cc2cc(=O)oc3ccc4ccccc4c23)CC1`, the viability in assay [1] was 91.5%; in assay [3], 91.5% (inactive); in assay [4] it was 79.9% (inactive); in assay [5], 87.3% (inactive); in assay [6] (setting [9]), 79.6%; in assay [6] (setting [10]), 87.3%. In assay [2], the Her2 level is 86% (inactive). Further, the differential viability (reversal) in assay [6] (H69AR cells + 2 uM doxorubicin) was 7.66% (inactive). In addition, the inhibition is -7.07% (inactive) in assay [7] and 2.86% (inactive) in assay [8].
As for `CCOC(=O)Cc1nn2c(=O)cc(C)nc2s1`, the viability in assay [1] was 116%; in assay [3] it was 116% (inactive); in assay [4] it was 102% (inactive); in assay [5], 102% (inactive); in assay [6] (setting [9]), 99.4%; in assay [6] (setting [10]) it was 102%. Also, the Her2 level in assay [2] was 111% (inactive). Moreover, the differential viability (reversal) in assay [6] (H69AR cells + 2 uM doxorubicin) was 2.55% (inactive). Besides, the inhibition in assay [7] was -1.07% (inactive); in assay [8] it was 1.64% (inactive).
In the case of `CC(C)[C@H](NC(=O)OC(C)(C)C)c1nnc(SCc2cccc(F)c2)o1`, the viability in assay [1] is 90%; in assay [3], 90% (inactive); in assay [4], 107% (inactive); in assay [5] it was 96.4% (inactive); in assay [6] (setting [9]), 97.5%; in assay [6] (setting [10]) it was 96.4%. Besides, the Her2 level in assay [2] was 120% (inactive). For the same molecule, the differential viability (reversal) in assay [6] (H69AR cells + 2 uM doxorubicin) was -1.12% (inactive). Further, the inhibition in assay [7] is 0.13% (inactive); in assay [8], 0% (inactive).
For the molecule `Cc1cccc(NS(=O)(=O)c2cc(C(=O)OCC(=O)Nc3cc(C)on3)ccc2C)c1`, the viability in assay [1] was 93%; in assay [3], 93% (inactive); in assay [4], 77.7% (inactive); in assay [5], 112% (inactive); in assay [6] (setting [9]), 102%; in assay [6] (setting [10]), 112%. Further, in assay [2], the Her2 level was 86% (inactive). Moreover, in assay [6] (H69AR cells + 2 uM doxorubicin), the differential viability (reversal) was 10.1% (inactive). The inhibition in assay [7] was -2.8% (inactive); in assay [8], -2.26% (inactive).
On to `O=C(O)CN1C(=O)C2(OCCCO2)c2ccccc21`, for which the viability was 86.5% in assay [1]; 86.5% (inactive) in assay [3]; 101% (inactive) in assay [4]; 85.1% (inactive) in assay [5]; 85.4% in assay [6] (setting [9]); 85.1% in assay [6] (setting [10]). The Her2 level in assay [2] is 102% (inactive). In addition, the differential viability (reversal) in assay [6] (H69AR cells + 2 uM doxorubicin) was -0.23% (inactive). Moreover, the inhibition in assay [7] is -0.91% (inactive); in assay [8] it was 0.49% (inactive).
Regarding `Cc1cc(C)cc(NS(=O)(=O)c2ccc3[nH]c(=O)[nH]c3c2)c1`, the viability is 108% in assay [1]; 108% (inactive) in assay [3]; 90.1% (inactive) in assay [4]; 85.5% (inactive) in assay [5]; 86% in assay [6] (setting [9]); 85.5% in assay [6] (setting [10]). Besides, the Her2 level in assay [2] was 89% (inactive). For the same molecule, in assay [6] (H69AR cells + 2 uM doxorubicin), the differential viability (reversal) was -0.57% (inactive). The values for the inhibition in assay [7] and in assay [8] were -2.21% (inactive) and -4.5% (inactive), respectively.
Take `O=C(Nc1ccc2c(c1)OCO2)c1nn(-c2ccccc2)c(=O)c2ccccc12`: the viability was 108% in assay [1]; 108% (inactive) in assay [3]; 72.8% (inactive) in assay [4]; 74.7% (inactive) in assay [5]; 79.4% in assay [6] (setting [9]); 74.7% in assay [6] (setting [10]). Also, the Her2 level in assay [2] was 81% (inactive). For the same molecule, the differential viability (reversal) in assay [6] (H69AR cells + 2 uM doxorubicin) is -4.67% (inactive). Moreover, the values for the inhibition in assay [7] and in assay [8] were -1.43% (inactive) and 1.75% (inactive), respectively.
With `COc1ccccc1NC(=O)CSc1nnc(-c2ccncc2)n1CC1CCCO1` (stereo not given), the viability in assay [1] is 97%; in assay [3], 97% (inactive); in assay [4] it was 103% (inactive); in assay [5], 96.7% (inactive); in assay [6] (setting [9]), 90.1%; in assay [6] (setting [10]), 96.7%. In addition, the Her2 level in assay [2] was 91% (inactive). In addition, the differential viability (reversal) in assay [6] (H69AR cells + 2 uM doxorubicin) was 6.53% (inactive). The inhibition is -5.33% (inactive) in assay [7] and -3.81% (inactive) in assay [8].
With `Cn1c(=O)c2c(nc(NCc3ccc4c(c3)OCO4)n2Cc2ccccc2F)n(C)c1=O`, the viability was 82% in assay [1]; 82% (inactive) in assay [3]; 105% (inactive) in assay [4]; 76% (inactive) in assay [5]; 84% in assay [6] (setting [9]); 76% in assay [6] (setting [10]). In assay [2], the Her2 level is 60% (inactive). Besides, the differential viability (reversal) in assay [6] (H69AR cells + 2 uM doxorubicin) is -8.01% (inactive). In addition, the inhibition in assay [7] is -3.65% (inactive); in assay [8], 7.3% (inactive).
As for `O=C(CN1C(=O)C2CC=C(Cl)CC2C1=O)Nc1ccc(C(=O)O)cc1` (stereo not given), the viability in assay [1] is 127%; in assay [3], 127% (inactive); in assay [4], 99.1% (inactive); in assay [5] it was 94.7% (inactive); in assay [6] (setting [9]), 95.4%; in assay [6] (setting [10]) it was 94.7%. Also, the Her2 level in assay [2] was 101% (inactive). In addition, the differential viability (reversal) in assay [6] (H69AR cells + 2 uM doxorubicin) was -0.64% (inactive). The inhibition in assay [7] was -3.55% (inactive); in assay [8], -0.16% (inactive).
As for `CCCN1C(=O)SC(CC(=O)Nc2ccc(Br)cc2)C1=O` (stereo not given), the viability in assay [1] is 105%; in assay [3], 105% (inactive); in assay [4], 77.7% (inactive); in assay [5], 95.8% (inactive); in assay [6] (setting [9]), 91.2%; in assay [6] (setting [10]), 95.8%. Besides, the Her2 level in assay [2] is 112% (inactive). Besides, in assay [6] (H69AR cells + 2 uM doxorubicin), the differential viability (reversal) was 4.58% (inactive). Further, the figures for the inhibition in assay [7] and in assay [8] were -2.24% (inactive) and -8.41% (inactive), respectively.

As usually defined, the viability is a read-out of living cells in per cent, often relative to untreated cells. The inhibition is the drop in the measured response relative to a control, in per cent.

The values are drawn from PubChem BioAssay.
